Measurements: the RNAGym collection of RNA variant scans (doi:10.1126/science.aae0568)
This sample holds only a part of the variants without activity.

B1: tRNA (parent)
chain: GUUCCGUUGGCGUAAUGGUAACGCGUCUCCCUCCUAAGGAGAAGACUGCGGGUUCGAGUCCCGUACGGAACG

Variants of: B1
Assay: yeast fitness relative to wild type (ratio to wild type); higher = fitter; tRNA-Arg(CCU), competitive growth, 37 C, YPD
In short: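 Start and end populations of a pooled competition were compared by 100-nucleotide paired-end sequencing of gene amplicons. The Saccharomyces cerevisiae strains carried tRNA-Arg(CCU) gene variants at the native genomic locus, synthesised with a 3% per-site mutation rate at 69 sites, and competed in YPD at 37°C for 24 hours in six parallel replicates. Darwinian fitness relative to wild type was based on the change in genotype frequencies. Genotypes required ≥ 100 starting reads, and estimates < 0.5 were set to 0.5.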
For A14G G18A U26A U32C, the yeast fitness was ≤ 0.5. In the case of A14G G18C A21U C29G G67A, the yeast fitness is reported as ≤ 0.5. For A14G G18C C29G U54C, the yeast fitness was ≤ 0.5. For A14G G18C C30U C34U C61G, the yeast fitness was ≤ 0.5. In the case of A14G G18C C31A, the yeast fitness is reported as ≤ 0.5. With A14G G23A A36G C66U the yeast fitness was ≤ 0.5. In the case of A14G G23A A70C, the yeast fitness is reported as ≤ 0.5. With A14G G23A C49A the yeast fitness was ≤ 0.5. For A14G G23A C60A, the yeast fitness was ≤ 0.5. With A14G G23A U47C the yeast fitness was ≤ 0.5. In the case of A14G G23A U54G, the yeast fitness is reported as ≤ 0.5. In the case of A14G G23C C29G G63C C66G, the yeast fitness is reported as ≤ 0.5. A14G G23C C55U C61U A65U gave a yeast fitness of 0.558. In the case of A14G G25A A36U G50A C62G, the yeast fitness is reported as ≤ 0.5. A14G G25A C30A A57U gave a yeast fitness of 0.607. With A14G G25A C30A A70C the yeast fitness was ≤ 0.5. Work on A14G G25A G44C yielded a yeast fitness of 0.782. With A14G G25C C29A G52A the yeast fitness was ≤ 0.5. With A14G G25C C31A the yeast fitness was ≤ 0.5. A14G G38A A40C G50A U54A showed a yeast fitness of 0.523. For A14G G38A C60U G67C, the yeast fitness was ≤ 0.5. For A14G G38C, the yeast fitness was 0.787. A14G G39A A43U gave a yeast fitness of 0.643. In the case of A14G G39A G44C C61A G63C, the yeast fitness is reported as ≤ 0.5. With A14G G39A G51C the yeast fitness was ≤ 0.5. For A14G G39C G51A, the yeast fitness was ≤ 0.5. For A14G G41A A69C, the yeast fitness was ≤ 0.5. For A14G G41A G44C C49U, the yeast fitness was ≤ 0.5. In the case of A14G G41A U47A C62A, the yeast fitness is reported as ≤ 0.5. For A14G G41C, the yeast fitness was 0.917. With A14G G41C C55A the yeast fitness was ≤ 0.5. In the case of A14G G44C G58A A65G, the yeast fitness is reported as 0.553. A14G G48A C66U gave a yeast fitness of 0.645. For A14G G48C G67C, the yeast fitness was ≤ 0.5. A14G G51A showed a yeast fitness of 0.657. With A14G G51A A57C the yeast fitness was 0.742. In the case of A14G G51A U54C, the yeast fitness is reported as ≤ 0.5. With A14G G52C the yeast fitness was 0.577. A14G G52C C66G gave a yeast fitness of 0.619. In the case of A14G G56C, the yeast fitness is reported as 0.611. For A14G G58C A70U, the yeast fitness was 0.892. In the case of A14G G63A, the yeast fitness is reported as 0.756. In the case of A14G G67U, the yeast fitness is reported as 0.776. With A14G G68A the yeast fitness was 0.653. For A14G U16A, the yeast fitness was 0.886. Work on A14G U16A C24G G51A yielded a yeast fitness of 0.511. With A14G U16A C33A C49U C55U the yeast fitness was ≤ 0.5. For A14G U16A C33A U59C, the yeast fitness was ≤ 0.5. With A14G U16A U47C the yeast fitness was 0.812. In the case of A14G U16G C24G U26C G50C A65U, the yeast fitness is reported as ≤ 0.5. For A14G U16G C24G U26C U47G G50C C66A, the yeast fitness was ≤ 0.5. For A14G U19A A20G A40U C61G, the yeast fitness was 0.515. In the case of A14G U19A C27G G44A C46G C55G C66A, the yeast fitness is reported as ≤ 0.5. A14G U19A C34U C66U gave a yeast fitness of 0.538. For A14G U19A C55U, the yeast fitness was ≤ 0.5. A14G U19C gave a yeast fitness of 0.919. With A14G U19C A21U the yeast fitness was 0.503. A14G U19C G38C G44C C46A showed a yeast fitness of 0.704. A14G U19C G67A gave a yeast fitness of 0.76. In the case of A14G U19G C27G C34A A42U, the yeast fitness is reported as ≤ 0.5. In the case of A14G U19G G48C, the yeast fitness is reported as 0.736. A14G U26A gave a yeast fitness of 0.989. Work on A14G U26A C27G C62A yielded a yeast fitness of 0.571. A14G U26C G48A gave a yeast fitness of 0.661. In the case of A14G U26G G39A, the yeast fitness is reported as ≤ 0.5. In the case of A14G U28A, the yeast fitness is reported as 0.705. For A14G U28A A45C U53A, the yeast fitness was ≤ 0.5. In the case of A14G U28C G67U A69C, the yeast fitness is reported as ≤ 0.5. For A14G U28C U32C C33U G56A, the yeast fitness was ≤ 0.5. In the case of A14G U28G G41C G48A U64C, the yeast fitness is reported as ≤ 0.5. In the case of A14G U32G, the yeast fitness is reported as 0.597. Work on A14G U32G C60U C62U yielded a yeast fitness of 0.539. In the case of A14G U32G U35G A36C C61G A70G, the yeast fitness is reported as ≤ 0.5. Work on A14G U35A A42U C46G G56A A70C yielded a yeast fitness of 0.569. With A14G U35C A57G the yeast fitness was ≤ 0.5. In the case of A14G U35G A37U, the yeast fitness is reported as ≤ 0.5. A14G U47A G56A gave a yeast fitness of 0.724. A14G U47C A69C gave a yeast fitness of 0.706. In the case of A14G U53C G67C, the yeast fitness is reported as ≤ 0.5. For A14G U53G G56A C61U, the yeast fitness was 0.656. For A14G U54A A69U, the yeast fitness was ≤ 0.5. Work on A14G U54C yielded a yeast fitness of 0.633. A14G U54C A70G gave a yeast fitness of 0.535. A14G U59A gave a yeast fitness of 0.894.
